Test results: publication PMC2647857 (Journal of the American Chemical Society, 2009)
Where “and” joins values, the source holds several entries; their conditions need not be identical. Identical values can stand only once.

Experiments:
[1] = target: NP1-E55Q (Rhodnius prolixus, UniProt Q26239, E78Q); experiment: biochemical; format: binding
[2] = Spectroelectrochemical midpoint potential, ligand-free; format: physicochemical, Rhodnius prolixus; conditions: ligand-free
[3] = Spectroelectrochemical midpoint potential of the NO complex; format: physicochemical, Rhodnius prolixus; conditions: NO bound
Outline: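 Spectroelectrochemistry of ~0.05 mM E. coli-expressed protein in 0.1 M sodium phosphate or acetate at pH 5.5, 6.5 and 7.5, 27 ± 1 °C. SNAP supplied NO at a level fully complexing both oxidation states. Ag/AgCl reference ([…] mV vs SHE). Absorbance versus applied potential fit to Nernst equation; pH dependence and mutant−standard differences derived.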

[4] = Imidazole binding constant to Fe; design: species or system Rhodnius prolixus; conditions: pH 7.5

Sequence of NP1-E55Q (Q26239 24-207 E78Q): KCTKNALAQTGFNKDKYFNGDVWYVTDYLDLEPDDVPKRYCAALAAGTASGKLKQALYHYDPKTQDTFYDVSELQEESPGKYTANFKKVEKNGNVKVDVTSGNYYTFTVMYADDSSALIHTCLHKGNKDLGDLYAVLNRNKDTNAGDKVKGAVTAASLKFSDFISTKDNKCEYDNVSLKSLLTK

Molecule | Kd [1] | ΔEm = Em(mutant)−Em(standard) ([2]; pH 5.5) | Em ([2]; pH 5.5, 27 °C) | ΔEm = Em(mutant)−Em(standard) ([2]; pH 6.5) | Em ([2]; pH 6.5, 27 °C) | ΔEm = Em(mutant)−Em(standard) ([2]; pH 7.5) | Em ([2]; pH 7.5, 27 °C) | ΔpHΔ(Em,NO) = ΔEm,NO(pH7.5) − ΔEm,NO(pH5.5) [3] | ΔEm,NO = Em(mutant)−Em(standard) ([3]; pH 5.5) | Em,NO ([3]; pH 5.5, 27 °C) | ΔEm,NO = Em(mutant)−Em(standard) ([3]; pH 6.5) | Em,NO ([3]; pH 6.5, 27 °C) | ΔEm,NO = Em(mutant)−Em(standard) ([3]; pH 7.5) | Em,NO ([3]; pH 7.5, 27 °C) | binding constant of imidazole larger than that of histamine [4]
c1c[nH]cn1 [imidazole, imidazole (ImH)] | 200 nM |  |  |  |  |  |  |  |  |  |  |  |  |  | 
NP2-D1A,D29A: site-directed mutant of NP2-D1A, D29 replaced by Ala |  | −17±3 mV | −334±3 mV vs. SHE | 19±6 mV | −308±3 mV vs. SHE | 12±3 mV | −313±1 mV vs. SHE | 50±3 mV | −28±2 mV | 20±1 mV vs. SHE | 26±2 mV | 36±1 mV vs. SHE | 22±2 mV | 2±1 mV vs. SHE | 1.3 log units
NP2-D1A,D31A: site-directed mutant of NP2-D1A, D31 replaced by Ala |  | −55±6 mV | −373±6 mV vs. SHE | −45±9 mV | −372±8 mV vs. SHE | −41±4 mV | −366±3 mV vs. SHE | 22±3 mV | −10±2 mV | 38±2 mV vs. SHE | −3±2 mV | 7±2 mV vs. SHE | 12±3 mV | −8±2 mV vs. SHE | 
NP2-D1A,D36A: site-directed mutant of NP2-D1A, D36 replaced by Ala |  | 25±4 mV | −293±3 mV vs. SHE | 11±7 mV | −315±4 mV vs. SHE | 18±5 mV | −307±4 mV vs. SHE | 39±5 mV | −12±4 mV | 36±4 mV vs. SHE | 20±2 mV | 30±2 mV vs. SHE | 28±3 mV | 8±2 mV vs. SHE | 
NP2-D1A,D89A: site-directed mutant of NP2-D1A, D89 replaced by Ala |  | 34±3 mV | −284±3 mV vs. SHE | 23±7 mV | −304±4 mV vs. SHE | 5±4 mV | −320±3 mV vs. SHE | 33±3 mV | 3 mV and 3±2 mV |  | 9±2 mV | 19±1 mV vs. SHE | 37 mV and 37±2 mV | 17±2 mV vs. SHE | 
NP2-D1A,D99A: site-directed mutant of NP2-D1A, D99 replaced by Ala |  | 14±4 mV | −304±4 mV vs. SHE | 13±6 mV | −314±1 mV vs. SHE | −12±5 mV | −337±4 mV vs. SHE | 21±2 mV | −10±2 mV | 38±1 mV vs. SHE | −1±3 mV | 9±2 mV vs. SHE | 11±2 mV | −9±1 mV vs. SHE | 
